Reference: ChEMBL document CHEMBL4411332, “Deciphering the Role of Intramolecular Networking in Cholic Acid-Peptide Conjugates on the Lipopolysaccharide Surface in Combating Gram-Negative Bacterial Infections” (J Med Chem, 2019)
Converted amounts (≈) assume the structure as drawn. The source made the active and inactive calls. The calls are words filed in the database; no cut-off is given here.

System: Escherichia coli
Experiment: Antibacterial activity against Escherichia coli by broth dilution assay
Type: functional
Method in brief: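 MIC99 by broth-dilution assay; antibacterial and culture details are in the Supporting Information.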

Row | MIC99 | Compound
1 | inactive | C[C@H](CCC(=O)OCc1ccccc1)[C@H]1CC[C@H]2[C@@H]3[C@H](OC(=O)CNC(=O)[C@@H](N)Cc4ccc(O)cc4)C[C@@H]4C[C@H](OC(=O)CNC(=O)[C@@H](N)Cc5ccc(O)cc5)CC[C@]4(C)[C@H]3C[C@H](OC(=O)CNC(=O)[C@@H](N)Cc3ccc(O)cc3)[C@]12C
2 | 8 to 128 µM (≈ 8.07 to 129 µg/mL) | CC(C)C[C@H](N)C(=O)NCC(=O)O[C@@H]1CC[C@@]2(C)[C@@H](C1)C[C@@H](OC(=O)CNC(=O)[C@@H](N)CC(C)C)[C@@H]1[C@@H]2C[C@H](OC(=O)CNC(=O)[C@@H](N)CC(C)C)[C@]2(C)[C@@H]([C@H](C)CCC(=O)OCc3ccccc3)CC[C@@H]12
